Measurements as given in ChEMBL document CHEMBL1144537, “Synthesis of a non-cationic, water-soluble perylenetetracarboxylic diimide and its interactions with G-quadruplex-forming DNA” (Bioorg Med Chem, 2007).
Activity calls are given as the source filed them. The rule behind the calls is not given here.

Legend:
[1] = Binding affinity to 32 base containing human telomeric repeat G-rich ssDNA by fluorescence quenching assay
Method in brief: (§1)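 Ligand held at fixed 34–168 nM in 10 mM Tris–HCl (pH 8.0) with 100 mM KCl and 1 mM EDTA, then titrated with G-rich strand, C-rich complement, or duplex made by mixing both. Each addition mixed 2 min at 25 °C. Excitation 450 nm; quenching at 545 nm read. Kd fitted by nonlinear least squares to non-interacting-site mass-action model; triplicate titrations, mean ± SD.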

[2] = Binding affinity to 32 base containing complementary human telomeric repeat C-rich ssDNA by fluorescence quenching assay; method in brief: as §1
[3] = Binding affinity to double stranded human telomeric repeat by fluorescence quenching assay; method in brief: as §1
[4] = Binding affinity to human nuclease hypersensitive region of c-MYC gene NHE-27 by fluorescence quenching assay; method in brief: as §1
[5] = Binding affinity to complementary nuclease hypersensitive region of c-MYC gene NHE-27 by fluorescence quenching assay; set-up: species or system Homo sapiens; method in brief: as §1
[6] = Binding affinity to human double stranded nuclease hypersensitive region of c-MYC gene NHE-27 by fluorescence quenching assay; method in brief: as §1
[7] = species on record: Homo sapiens; test: Induction of tetramer formation in human nuclease hypersensitive region of c-MYC gene NHE-27 G-rich ssDNA
[8] = species on record: Homo sapiens; test: Induction of tetramer formation in human telomeric repeat 2HTR G-rich ssDNA
[9] = species on record: Homo sapiens; test: Induction of dimer formation in human nuclease hypersensitive region of c-MYC gene NHE-27 G-rich ssDNA
[10] = species on record: Homo sapiens; test: Induction of dimer formation in human telomeric repeat 2HTR G-rich ssDNA

COCCOCCOCC(COCCOCCOC)N1C(=O)c2ccc3c4ccc5c6c(ccc(c7ccc(c2c37)C1=O)c64)C(=O)N(C(COCCOCCOC)COCCOCCOC)C5=O
Kd [1]: > 20000 nM | Kd [2]: > 20000 nM | Kd [3]: > 20000 nM | Kd [4]: 980 nM | Kd [5]: > 20000 nM | Kd [6]: 14800 nM | Activity [7]: inactive | Activity [8]: inactive | Activity [9]: inactive | Activity [10]: inactive

O=C1c2ccc3c4ccc5c6c(ccc(c7ccc(c2c37)C(=O)N1CCN1CCCCC1)c64)C(=O)N(CCN1CCCCC1)C5=O
Kd [1]: 3.4 nM | Kd [2]: 10 nM | Kd [3]: 30 nM | Kd [4]: 5.5 nM | Kd [6]: 6.6 nM | Activity [7]: Active | Activity [8]: Active | Activity [9]: Active | Activity [10]: Active
